Results on 72 molecules are retold here after ChEMBL document CHEMBL4513216, “Probing the Open Global Health Chemical Diversity Library for Multistage-Active Starting Points for Next-Generation Antimalarials” (ACS Infect Dis, 2020).

Each structure is given as a SMILES string.

A short description of the data set: Toxicity liver stage against HepG2, at 10uM. Format: cell-based. Also on record: test concentration 10 uM, cell line HepG2-A16-CD81EGFP. The conditions noted are these: human, HepG2-A16-CD81EGFP cells; read-out: INHIBITION
The essentials: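 Uninfected HepG2-A16-CD81EGFP cells, 3 × 10^3 per well, 1536-well, plated on prespotted compound at 10 μM final, parasite-free screening media added to match infected plates; puromycin 10 μM positive, DMSO 0.5% negative; run in parallel with 48 h PbLuc assay at 37 °C, 5% CO2; viability by CellTiter-Glo luminescence, normalized to controls.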
With `Cc1csc(CN(C)C(=O)C2CCC(=O)N(CCN(C)C)C2)n1` (configuration not stated), the cytotoxicity at 10 µM amounted to 15.6%.
`COc1ccc(CNC[C@H]2COCc3nc4cccnc4n32)cn1`: the cytotoxicity at 10 µM was -0.772%.
For `CC(c1ccncc1)N(CCN(C)C)C(=O)Nc1ccc(Cl)cc1` (configuration not stated) the value was 8.88%; for `COc1ccc(S(=O)(=O)N2CCC(Cn3ccnc3)CC2)cc1`, -0.178%; for `CCCC(=O)NCC(Cc1cccc(F)c1)N1CCCC1=O` (configuration not stated), -2.91%.
For `COc1ccc(Cl)cc1NC(=O)N1CCc2nc(NC(C)=O)sc2C1` the value was 12.1%; for `CN(C)CCN1C[C@@H]2CN(C(=O)C3CC=CC3)C[C@@H]2C1=O`, -1.34%.
For `CC(C)c1ccc(-n2nnc(C(=O)O)c2-c2ccccn2)cc1` the value was 9.18%; for `COc1ccc(-c2nnsc2C(=O)N2CCOCC2)cc1`, 3.03%; for `COCCNC(=O)C[C@@H]1COC[C@H]2CN(C(=O)c3cnccn3)C[C@@H]12`, -12.2%.
In the case of `Cc1c(Br)c(C(F)(F)F)nn1C(C)C(=O)O` (configuration not stated), the cytotoxicity at 10 µM stood at 8.05%.
For the molecule `COc1ccc(C(C)Nc2ncnc3c2NC(=O)CN3)cc1` (configuration not stated), the cytotoxicity at 10 µM is 7.83%.
`O=C(c1nn[nH]c1Nc1cccc(Cl)c1)N1CCSCC1`: the cytotoxicity at 10 µM turned out to be 20.3%.
Consider `CCCNC(=O)c1nn(CC)cc1NC(=O)C(C)n1ncc(Cl)c1C` (configuration not stated), for which the cytotoxicity at 10 µM was 7.19%.
For `COCCNc1cc(C(=O)N2CCOCC2)nc(C)n1` the value was 0.598%; for `Cc1nc(NCCc2ccc(Cl)cc2)cc(C(=O)N2CCOCC2)n1`, -4.78%.
For `NCCCC(=O)NCC1(O)CCN(c2ccnc3cccnc23)C1` (configuration not stated) the value was 1.58%.
The figure for `Cc1c[nH]c(C2COCCN2C(=O)c2n[nH]c(=O)c3ccccc23)n1` (configuration not stated) is -0.555%.
For the molecule `CC(=O)NCCNC(=O)c1nc(C2CC2)n(-c2ccccc2Cl)n1`, the cytotoxicity at 10 µM was 9.74%.
Regarding `N#Cc1cn(C2CC2)c(=O)n(Cc2ncc(-c3cccs3)o2)c1=O`, the cytotoxicity at 10 µM is 14.8%.
For `O=C1CN(Cc2occc2C(=O)NCCc2ccc(F)cc2)CCN1` the value was -10.2%.
For `COC(=O)COc1c(F)cc(Br)cc1C(C)=O` the value was 2.63%.
The figure for `NC(=O)CN(CC(=O)NCc1cc(F)cc(F)c1)C1CCCC1` is -8.58%; for `Cc1nc(C(C)C)sc1C(=O)N(C)Cc1cnn(C)c1` it is 6.45%; for `CN1CCN(CC(NCc2ccc(F)c(F)c2)c2ccccc2)CC1` (configuration not stated) it is -10%.
`CCn1nc2c(cc1=O)CN(Cc1nc3ccccc3o1)CC2`: the cytotoxicity at 10 µM was -8.9%.
For `N#Cc1ccc(F)c(CNC(=O)NC(CO)Cc2ccccc2)c1` (configuration not stated) the value was 1.98%; for `O=C(NCC(O)c1ccc(F)c(F)c1)c1ccccc1F` (configuration not stated), -3%.
The figure for `O=C(CS(=O)(=O)Cc1ccccc1)NCc1ccccc1F` is -17.6%; for `COc1ccc(CCC(=O)N(C)CCN2CCOCC2)cc1OC` it is 7.83%; for `CN(Cc1cnn(C)c1)C(=O)NC1CCCC1` it is 7.43%.
As for `Cc1nccc(CNC(=O)Nc2cc(C(F)(F)F)c[nH]c2=O)n1`, the cytotoxicity at 10 µM is -1.16%.
The figure for `CC(C)c1nsc(NC2CC(=O)N(C(C)(C)C)C2)n1` (configuration not stated) is 5.09%.
With `CS(=O)(=O)N1CCC(OCCCc2ccccc2)C1` (configuration not stated), the cytotoxicity at 10 µM came out at 8.13%.
The figure for `COc1ccc(C(NCc2cccc(C#N)c2)C2CC2)cc1` (configuration not stated) is 15.9%.
In the case of `Cc1ccc(C2CSCCN2C(=O)c2cnsn2)o1` (configuration not stated), the cytotoxicity at 10 µM is 5.11%.
As to `Cc1cc(CC(=O)NC2CCCN(c3ccccc3Cl)C2=O)n[nH]1` (configuration not stated), the cytotoxicity at 10 µM turned out to be 3.55%.
The figure for `Cc1cc(NC(=O)C(C)N2CCN(c3ccccc3F)CC2)no1` (configuration not stated) is 2.83%.
For `CC(NC(=O)N1CCC[C@H]1CO)c1noc(-c2ccccc2)n1` (some centres not stated), the cytotoxicity at 10 µM was -6.67%.
For `Cc1ccc2c(c1)OCCN2C(=O)c1ccc(=O)n(C)c1` the value was -5.88%; for `CC(=O)N1CCN(C(=O)C2SCCc3sccc32)CC1` (configuration not stated), -11.5%; for `CC(C)Oc1cccc(C(O)CNC(=O)CCc2ccncc2)c1` (configuration not stated), -3.82%.
For `Cc1ccc(C(=O)N2CCCC2c2nnc3n2CCCCC3)o1` (configuration not stated), the cytotoxicity at 10 µM is -6.05%.
For `CN1CCN(C[C@@H]2CN(C3Cc4ccccc4C3)C[C@@H]2CO)CC1`, the cytotoxicity at 10 µM was 8.29%.
As for `CC[C@H](C)[C@@H](CO)NC(C)Cc1ccc(F)cc1` (some centres not stated), the cytotoxicity at 10 µM was -6.27%.
The figure for `CCc1nc(C)c([C@H]2CN(C)C[C@@H]2C(=O)Nc2ccccc2F)[nH]1` is 2.16%.
For `CC(C)Oc1cc(N2CC[C@H](CO)[C@@H](O)C2)nc(N)n1` the value was 2.41%; for `CCCc1nnc(NC(C)c2ccc(F)cc2)o1` (configuration not stated), 2.08%; for `Cc1ccn(-c2cncc(C(N)=O)c2)n1`, 0.0642%.
In the case of `Cc1ccccc1CN1CCN(C(=O)c2ccn(C(C)(C)C)c2)CC1`, the cytotoxicity at 10 µM is -0.585%.
For the molecule `CC(O)c1cn(CC2CCN(C(=O)CN(C)C(C)C)CC2)nn1` (configuration not stated), the cytotoxicity at 10 µM is -1.58%.
For `Cc1cc(C)c2nc(CN3C[C@H](CCO)[C@@H](N)C3)cc(O)c2c1` the value was 5.29%; for `Cc1nnnn1CCC(=O)N1CCC2(CCC(=O)N(CC3CC3)C2)CC1`, 4.17%.
The figure for `COc1ccccc1N1CCN(C(=O)CCn2ccc(C)n2)CC1(C)C` is -8.64%; for `O=S(=O)(c1c(N2CCCCC2)ccc2nonc12)N1CCCCC1` it is -3.39%.
Turning to `COCC(=O)N1CCc2cccc(S(=O)(=O)N3CCN(C)CC3)c2C1`, the cytotoxicity at 10 µM was 5.07%.
Turning to `O=C(O)CCc1cc2n(n1)CCCN(C(=O)c1ccc3cc[nH]c3c1)C2`, the cytotoxicity at 10 µM was -13.3%.
For the molecule `CSCC(=O)NS(=O)(=O)c1ccc2c(c1)OCCO2`, the cytotoxicity at 10 µM was -9.69%.
As to `COC(=O)c1cc(C(=O)N2CCCC(C)C2)n(-c2ccccc2)n1` (configuration not stated), the cytotoxicity at 10 µM was -11.9%.
The figure for `COc1ccccc1C(O)CNCc1c(C(C)C)nn(C)c1N(C)C` (configuration not stated) is -7.31%; for `CCOc1cc(C)nc(N2CCN(C(=O)CC)CC2)n1` it is -6.68%.
With `COCCCN(C)C1CCCN(Cc2noc(C)n2)C1` (configuration not stated), the cytotoxicity at 10 µM was -8.06%.
For the molecule `Cc1cc(C)c(CNC(=O)N2CCN(c3ncccn3)CC2)c(=O)[nH]1`, the cytotoxicity at 10 µM was -6.28%.
For `N#Cc1ccnc(N2CCN(C(=O)Cc3ccc4c(c3)CCO4)CC2)c1` the value was -4.1%.
`Cc1ccc(CNC(=O)CN2CCCC(Cn3cncn3)C2)s1` (configuration not stated): the cytotoxicity at 10 µM is -1.78%.
In the case of `O=C(CCCNc1ncccn1)N1CCCC(n2cccn2)C1` (configuration not stated), the cytotoxicity at 10 µM was 7.34%.
With `CC(C)COCC(NC(=O)c1ccccn1)c1ccco1` (configuration not stated), the cytotoxicity at 10 µM is -7.52%.
The figure for `Cc1cnn(CC2CCCN2CC(=O)Nc2nc(C)cs2)c1` (configuration not stated) is -6.26%.
For `Cc1nc(N(C)C)nc2c1COCC21CCN(CC2CC2)C1` (configuration not stated) the value was -8.94%; for `Cn1cc(CN2CCOC3(CCCN(C(=O)c4ccco4)C3)C2)cn1` (configuration not stated), -23.9%; for `Cn1cc(C[C@H]2[C@H](N3CCOCC3)CCN2c2ncc(F)cn2)cn1`, 7.23%.
With `CN(C)C(=O)CN1CCCC12CCCN(c1ncc(F)cn1)C2` (configuration not stated), the cytotoxicity at 10 µM is -2.51%.
